# Tests used:
# [1] = TAOC, total antioxidant capacity; settings: read-out: TAOC EC50; concentration that results in an absorbance of 0.500
# Procedure, shortened: (§1)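 Cell-free antioxidant assays, with Trolox and ascorbic acid as positive controls. Results are expressed as […] or as Trolox equivalents.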
# [2] = tested on: RAW 264.7 mouse macrophage cell line; type: cell-based; settings: RAW264.7, 24 h, read-out: NO Production Inhibition (IC50)
# Procedure, shortened: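 NO production inhibition is measured in RAW 264.7 macrophages, with dexamethasone as positive control and the value given as IC50.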
# [3] = tested on: MDA-MB-231S triple-negative breast cancer cell line; experiment: MTT antiproliferative assay, MDA-MB-231S; type: cell-based; settings: 48 h, read-out: IC50, antiproliferative effect
# Procedure, shortened: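 Antiproliferative test on MDA-MB-231S cells with DMSO as negative (vehicle) control and doxorubicin as positive control. Activity is reported as IC50.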
# [4] = ORAC, oxygen radical absorbance capacity; settings: trolox equivalent
# Procedure, shortened: as §1
# [5] = HORAC, hydroxyl radical absorbance capacity; settings: trolox equivalent
# Procedure, shortened: as §1
compound,measurement,setting,value
O=C1O[C@H]([C@@H](O)CO)C(O)=C1O [ascorbic acid],EC50,[1],244 µM
"C[C@@H]1C[C@H]2[C@@H]3CCC4=CC(=O)C=C[C@]4(C)[C@@]3(F)[C@@H](O)C[C@]2(C)[C@@]1(O)C(=O)CO [dexametasone, Dexamethasone]",IC50,[2],16.1 ± 1.02 µM
COc1cccc2c1C(=O)c1c(O)c3c(c(O)c1C2=O)C[C@@](O)(C(=O)CO)C[C@@H]3O[C@H]1C[C@H](N)[C@H](O)[C@H](C)O1 [doxorubicin],IC50,[3],0.07 ± 0.01 µM
Cc1c(C)c2c(c(C)c1O)CCC(C)(C(=O)O)O2 (stereo not drawn) [trolox],ORAC (TE),[4],1 TE
same,HORAC (TE),[5],1 TE
same,EC50,[1],143 µM

# Reference: publication PMC11044231 (ACS Omega, 2024)
